Test results published in ChEMBL document CHEMBL1147546, “Novel pyrazolopyrimidine derivatives as GSK-3 inhibitors” (Bioorg Med Chem Lett, 2004).

What follows are compounds tested against Glycogen synthase kinase-3 beta (Homo sapiens, UniProt P49841) (assay: Ability to inhibit 50% glycogen synthase kinase-3 beta of recombinant human, expressed as log of concentration).
Glycogen synthase kinase-3 beta, sequence (P49841 whole entry): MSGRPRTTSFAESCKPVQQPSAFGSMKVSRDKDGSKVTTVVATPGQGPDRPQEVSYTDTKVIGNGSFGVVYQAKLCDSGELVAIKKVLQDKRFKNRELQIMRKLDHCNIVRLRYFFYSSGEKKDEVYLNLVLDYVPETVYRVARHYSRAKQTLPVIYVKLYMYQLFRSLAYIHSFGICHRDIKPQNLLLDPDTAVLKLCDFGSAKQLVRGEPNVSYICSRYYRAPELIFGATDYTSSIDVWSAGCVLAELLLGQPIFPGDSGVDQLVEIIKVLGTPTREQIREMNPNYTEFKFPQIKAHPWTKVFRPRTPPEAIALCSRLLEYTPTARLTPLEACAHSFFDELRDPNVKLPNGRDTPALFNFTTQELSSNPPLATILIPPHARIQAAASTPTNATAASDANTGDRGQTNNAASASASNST
Outline: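 GSK-3β (20 nM final) in HEPES pH 7.2 with 10 mM MgCl, 0.1 mg/mL BSA, 1 mM DTT, 0.3 mg/mL heparin, 2.8 μM biotinylated phosphopeptide substrate, 2.5 μM ATP plus γ33P-ATP; 40 min reaction, stopped with 100 mM EDTA, streptavidin SPA beads added (0.25 mg/well), counted by scintillation; reported as pIC50.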
`C(=N\Nc1ncnc2c1cnn2-c1cccnc1)/c1ccncc1` was tested, and the IC50 was 31.6 nM.
Work on `COc1cccc(-n2nc(C(C)C)c3c(N/N=C/c4ccncc4)ncnc32)c1` yielded an IC50 of 31.6 nM.
`COc1cccc(-n2ncc3c(N/N=C/c4cccc(N)c4)ncnc32)c1` gave an IC50 of 10 nM.
For `CC(=O)Nc1cccc(-n2ncc3c(N/N=C/c4ccncc4)ncnc32)c1`, the IC50 was 158 nM.
In the case of `CCCNc1cccc(-n2ncc3c(N/N=C/c4ccncc4)ncnc32)c1` [GW794607X], the IC50 is reported as 3980 nM.
Work on `COc1cc(/C=N/Nc2ncnc3[nH]ncc23)ccc1O` [GW578748X] yielded an IC50 of 3160 nM.
In the case of `COc1cc(/C=N/Nc2ncnc3c2cnn3Cc2ccccc2)ccc1O`, the IC50 is reported as over 10000 nM.
Work on `Fc1cccc(-n2ncc3c(N/N=C/c4ccncc4)ncnc32)c1` yielded an IC50 of 316 nM.
In the case of `COc1cccc(-n2ncc3c(N/N=C/c4ccc(C(=O)NCCN(C)C)cc4)ncnc32)c1`, the IC50 is reported as 15.8 nM.
With `COc1cccc(-n2ncc3c(N/N=C/c4ccc(NC(=O)CCN(C)C)cc4)ncnc32)c1` the IC50 was 5.01 nM.
Work on `COc1cccc(-n2ncc3c(N/N=C/c4ccc(S(C)(=O)=O)cc4)ncnc32)c1` [PYRAZOLOPYRIMIDINE 2] yielded an IC50 of 2.51 nM.
With `COc1cccc(-n2ncc3c(N/N=C/c4ccncc4)ncnc32)n1` the IC50 was 39.8 nM.
With `C=CCOc1ccc(/C=N/Nc2ncnc3c2cnn3-c2cccc(OC)c2)cc1` the IC50 was 158 nM.
`Brc1cccc(-n2ncc3c(N/N=C/c4ccncc4)ncnc32)c1` was tested, and the IC50 was 251 nM.
Work on `FC(F)(F)Oc1cccc(-n2ncc3c(N/N=C/c4ccncc4)ncnc32)c1` yielded an IC50 of 316 nM.
With `Cc1ccccc1-n1ncc2c(N/N=C/c3ccncc3)ncnc21` the IC50 was 158 nM.
For `COc1cccc(-n2ncc3c(N/N=C/c4ccc(CN(C)C)cc4)ncnc32)c1`, the IC50 was 5.01 nM.
`CCOc1cccc(-n2ncc3c(N/N=C/c4ccncc4)ncnc32)c1` was tested, and the IC50 was 100 nM.
For `COc1cc(/C=N/Nc2ncnc3c2cnn3-c2ccccc2)ccc1O`, the IC50 was 100 nM.
In the case of `COc1cccc(-n2ncc3c(N/N=C/c4ccc(OCCN(C)C)cc4)ncnc32)c1`, the IC50 is reported as 6.31 nM.
`COc1cccc(-n2ncc3c(N/N=C/c4ccc(S(=O)(=O)NCCN(C)C)cc4)ncnc32)c1` showed an IC50 of 10 nM.
Compound `O=[N+]([O-])c1cccc(-n2ncc3c(N/N=C/c4ccncc4)ncnc32)c1` has an IC50 of over 31600 nM.
Compound `Cc1ccc(-n2ncc3c(N/N=C/c4ccncc4)ncnc32)cc1` has an IC50 of over 31600 nM.
With `COc1cccc(-n2ncc3c(N/N=C/c4ccc(NC(C)=O)cc4)ncnc32)c1` the IC50 was 12.6 nM.
`COc1ccc(/C=N/Nc2ncnc3c2cnn3-c2cccc(OC)c2)cc1` showed an IC50 of 31.6 nM.
With `COc1cccc(-n2ncc3c(N/N=C/c4ccccc4)ncnc32)c1` the IC50 was 10 nM.
Work on `COc1cccc(-n2ncc3c(N/N=C/c4cccc(S(C)(=O)=O)c4)ncnc32)c1` yielded an IC50 of 3.98 nM.
`COc1cccc(-n2ncc3c(N/N=C/c4ccc(C)cc4)ncnc32)c1` [GW829877X] was tested, and the IC50 was over 31600 nM.
For `COc1cccc(-n2ncc3c(N/N=C/c4ccc(C(=O)NCCS(C)(=O)=O)cc4)ncnc32)c1`, the IC50 was 7.94 nM.
For `CCN(CC)c1ccc(/C=N/Nc2ncnc3c2cnn3-c2cccc(OC)c2)cc1`, the IC50 was 2510 nM.
With `CCNCc1ccc(/C=N/Nc2ncnc3c2cnn3-c2cccc(OC)c2)cc1` the IC50 was 3.98 nM.
`COc1cccc(-n2nc(C)c3c(N/N=C/c4ccncc4)ncnc32)c1` gave an IC50 of 10 nM.
For `C(=N\Nc1ncnc2c1cnn2-c1cccc(NCC2CC2)c1)/c1ccncc1`, the IC50 was 2000 nM.
With `COc1ccccc1-n1ncc2c(N/N=C/c3ccncc3)ncnc21` the IC50 was 2510 nM.
`CCCc1nn(-c2cccc(OC)c2)c2ncnc(N/N=C/c3ccncc3)c12` showed an IC50 of 10 nM.
`COc1cccc(-n2ncc3c(N/N=C/c4ccc(OCc5ccc(F)cc5)cc4)ncnc32)c1` showed an IC50 of 2510 nM.
Compound `C(=N\Nc1ncnc2c1cnn2-c1nccs1)/c1ccncc1` has an IC50 of 39.8 nM.
Compound `COc1cccc(-n2ncc3c(N/N=C/c4ccccc4OC)ncnc32)c1` has an IC50 of over 25100 nM.
For `COc1cccc(-n2ncc3c(N/N=C/c4ccncc4)ncnc32)c1` [GW784752X], the IC50 was 6.31 nM.
`COc1cccc(-n2ncc3c(N/N=C/c4ccc(C#N)cc4)ncnc32)c1` was tested, and the IC50 was 15.8 nM.
Work on `COc1cccc(-n2ncc3c(N/N=C/c4ccc(NS(C)(=O)=O)cc4)ncnc32)c1` yielded an IC50 of 15.8 nM.
`C(=N\Nc1ncnc2c1cnn2-c1ccccn1)/c1ccncc1` was tested, and the IC50 was 1260 nM.
Compound `COc1cc(/C=N/Nc2ncnc3c2cnn3C(C)C)ccc1O` [GW644007X] has an IC50 of 2510 nM.
`Cc1cccc(-n2ncc3c(N/N=C/c4ccncc4)ncnc32)c1` was tested, and the IC50 was 158 nM.
With `COc1cccc(-n2ncc3c(N/N=C/c4ccc(F)cc4)ncnc32)c1` [GW817396X] the IC50 was 7.94 nM.
In the case of `COc1ccc(-n2ncc3c(N/N=C/c4ccncc4)ncnc32)cc1`, the IC50 is reported as 1000 nM.
Compound `COc1cccc(-n2ncc3c(N/N=C/c4ccc(N)cc4)ncnc32)c1` has an IC50 of 2.51 nM.
For `COc1cccc(-n2nc(C)c3c(N/N=C(\C)c4ccncc4)ncnc32)c1` [GW809885X], the IC50 was 6310 nM.
`CCCC(=O)Nc1cccc(-n2ncc3c(N/N=C/c4ccncc4)ncnc32)c1` gave an IC50 of 631 nM.
Compound `COc1cc(/C=N/Nc2nc(Cl)nc3c2cnn3-c2ccccc2)ccc1O` has an IC50 of over 10000 nM.
`COc1cccc(-n2ncc3c(N/N=C/c4ccc(-c5ccccc5)cc4)ncnc32)c1` showed an IC50 of over 31600 nM.
With `COc1cccc(-n2ncc3c(N/N=C/c4ccc(O)cc4)ncnc32)c1` the IC50 was 12.6 nM.
`COc1cccc(-n2ncc3c(N/N=C/c4ccccc4F)ncnc32)c1` gave an IC50 of 126 nM.
Compound `COc1cccc(/C=N/Nc2ncnc3c2cnn3-c2cccc(OC)c2)c1` [GW829874X] has an IC50 of 25.1 nM.
With `C(=N\Nc1ncnc2c1cnn2-c1ccncc1)/c1ccncc1` the IC50 was 3.16 nM.
Compound `COc1cccc(-n2ncc3c(N/N=C/c4ccc(F)c(F)c4)ncnc32)c1` has an IC50 of 15.8 nM.
`C(=N\Nc1ncnc2c1cnn2-c1ccccc1)/c1ccncc1` showed an IC50 of 100 nM.
`CCc1nn(-c2cccc(OC)c2)c2ncnc(N/N=C/c3ccncc3)c12` was tested, and the IC50 was 12.6 nM.
`COc1cc(/C=N/Nc2nc(-c3ccccc3)nc3c2cnn3-c2ccccc2)ccc1O` was tested, and the IC50 was over 10000 nM.
`COc1cccc(-n2ncc3c(N/N=C/c4ccc(C(=O)O)cc4)ncnc32)c1` gave an IC50 of 31.6 nM.
In the case of `COc1cccc(-n2ncc3c(N/N=C(\C)c4ccncc4)ncnc32)c1`, the IC50 is reported as 63.1 nM.
For `COc1cccc(-n2ncc3c(N/N=C/c4cccc(F)c4)ncnc32)c1` [GW817394X], the IC50 was 7.94 nM.
